Assay results: ChEMBL document CHEMBL4334447, “Discovery of 4-Aminoquinoline-3-carboxamide Derivatives as Potent Reversible Bruton's Tyrosine Kinase Inhibitors for the Treatment of Rheumatoid Arthritis” (J Med Chem, 2019)
Calls of active or inactive are those of the source. The rule behind the calls is not given here.

Tests used:
[1] = species: Homo sapiens; assay: Selectivity ratio of IC50 for human full-length recombinant FYN to IC50 for inhibition of FAM-labeled peptide binding to full-length human N-terminal GST-tagged BTK (2 to 659 residues) expressed in baculovirus infected Sf21 insect cells
In short: (§1)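 Ratio of kinase IC50 to BTK IC50. BTK measured by off-chip mobility shift: compound preincubated 10 min with BTK in 50 mM HEPES pH 7.5, 0.01% Brij-35, then FAM-labelled peptide and ATP added, 28 °C. Stopped with EDTA buffer; percent conversion fitted for IC50. Each panel kinase assayed in triplicate.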

[2] = species: Homo sapiens; assay: Selectivity ratio of IC50 for human full-length recombinant YES to IC50 for inhibition of FAM-labeled peptide binding to full-length human N-terminal GST-tagged BTK (2 to 659 residues) expressed in baculovirus infected Sf21 insect cells; in short: as §1
[3] = Stability in human plasma assessed as parent compound remaining at 1 uM measured after 2 hrs by LC-MS/MS analysis; format: ADME, cell-free; details: read-out: Stability
In short: (§2)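 Compound at 1 µM initial concentration incubated 2 h at 37 °C in plasma. Quenched with 10 volumes of methanol containing internal standard, then centrifuged. Supernatant diluted with an equal volume of water and analysed by LC-MS/MS. Read-out is % parent remaining. Mean of three separate assays run in triplicate.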

[4] = Stability in Beagle dog plasma assessed as parent compound remaining at 1 uM measured after 2 hrs by LC-MS/MS analysis; format: ADME, cell-free, Canis lupus familiaris; details: read-out: Stability; in short: as §2
[5] = Stability in Sprague-Dawley rat plasma assessed as parent compound remaining at 1 uM measured after 2 hrs by LC-MS/MS analysis; format: ADME, cell-free; details: read-out: Stability; in short: as §2
[6] = Stability in mouse plasma assessed as parent compound remaining at 1 uM measured after 2 hrs by LC-MS/MS analysis; format: ADME, cell-free; details: read-out: Stability; in short: as §2
[7] = Stability in monkey plasma assessed as parent compound remaining at 1 uM measured after 2 hrs by LC-MS/MS analysis; format: ADME, cell-free, Macaca mulatta; details: rhesus monkey, read-out: Stability; in short: as §2
[8] = Clearance in Sprague-Dawley rat at 2 mg/kg, iv by LC-MS/MS analysis; format: ADME, organism-based; details: in vivo
In short: (§3)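 Male Sprague-Dawley rats (187-205 g, n=6 per route). IV group: 2 mg/kg by tail vein in 10% DMSO/90% PEG400, fed animals. Oral group: 5 mg/kg as a 0.5% methylcellulose suspension, fasted animals. Jugular cannula blood taken pre-dose and from 0.033 h (iv only) to 24 h. Plasma stored at -20 °C and analysed by LC-MS/MS.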

[9] = Volume of distribution in Sprague-Dawley rat at 2 mg/kg, iv or 5 mg/kg, po by LC-MS/MS analysis; format: ADME, organism-based; details: in vivo; in short: as §3
[10] = Half life in Sprague-Dawley rat at 2 mg/kg, iv by LC-MS/MS analysis; format: ADME, organism-based; details: in vivo; in short: as §3
[11] = Oral bioavailability in Sprague-Dawley rat at 5 mg/kg by LC-MS/MS analysis; format: ADME, organism-based; details: in vivo; in short: as §3
[12] = test system: Mus musculus; assay: Antiarthritic activity in complete freund's adjuvant-induced DBA/1 mouse arthritis model assessed as reduction in paw volume at 10 mg/kg, po qd administered starting from 29 day post-CFA challenge and measured on day 29, 33, 36, 40 and 43 by caliper method; format: functional, organism-based
In short: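 Male DBA/1 mice (18-20 g, 4-6 weeks) immunized intradermally at the tail base with bovine type II collagen in CFA on day 0, then challenged with collagen II in IFA on day 20. Randomized on day 29 and dosed orally once daily (n=6 per group) with vehicle as control. Paw thickness measured by caliper on days 29, 33, 36, 40 and 43. Mean ± SEM; Dunnett's test vs vehicle.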

[13] = Toxicity in complete freund's adjuvant-induced DBA/1 mouse arthritis model assessed as change in body weight at 10 mg/kg, po qd administered starting from 29 day post-CFA challenge and measured on day 29, 33, 36, 40 and 43; format: organism-based; details: in vivo, 696 h
In short: (§4)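 CIA in male DBA/1 mice: intradermal bovine type II collagen in CFA on day 0, collagen II in IFA boost on day 20. Randomized on day 29 and given oral doses once daily (n=6 per group) alongside vehicle and naive groups. Body weights recorded over the study days.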

[14] = Toxicity in complete freund's adjuvant-induced DBA/1 mouse arthritis model assessed as effect on appetite at 10 mg/kg, po qd administered starting from 29 day post-CFA challenge and measured on day 29, 33, 36, 40 and 43; format: organism-based; details: in vivo, 696 h; in short: as §4
[15] = biological target: Tyrosine-protein kinase BTK (Homo sapiens, UniProt Q06187, C481S); assay: biochemical
Tyrosine-protein kinase BTK, sequence (Q06187 whole entry C481S): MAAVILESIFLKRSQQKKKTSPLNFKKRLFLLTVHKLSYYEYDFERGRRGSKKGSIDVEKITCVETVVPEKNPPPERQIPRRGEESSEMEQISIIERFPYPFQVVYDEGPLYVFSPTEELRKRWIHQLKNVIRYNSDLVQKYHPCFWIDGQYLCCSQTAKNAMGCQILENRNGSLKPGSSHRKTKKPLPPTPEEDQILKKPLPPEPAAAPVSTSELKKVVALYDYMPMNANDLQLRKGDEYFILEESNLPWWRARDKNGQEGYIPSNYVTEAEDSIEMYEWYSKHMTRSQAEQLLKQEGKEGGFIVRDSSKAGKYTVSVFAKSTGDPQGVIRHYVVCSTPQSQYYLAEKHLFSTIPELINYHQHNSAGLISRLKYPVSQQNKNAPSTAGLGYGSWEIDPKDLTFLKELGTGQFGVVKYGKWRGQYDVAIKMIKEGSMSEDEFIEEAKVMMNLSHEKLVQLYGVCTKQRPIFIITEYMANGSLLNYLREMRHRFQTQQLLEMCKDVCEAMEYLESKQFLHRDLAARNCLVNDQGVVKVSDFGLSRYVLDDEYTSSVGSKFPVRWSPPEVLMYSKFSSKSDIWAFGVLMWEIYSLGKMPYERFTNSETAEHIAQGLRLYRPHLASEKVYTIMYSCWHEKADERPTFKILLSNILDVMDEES

SMILES: COc1cc2cn[nH]c2cc1-c1ccc(F)c2c(N)c(C(N)=O)cnc12
- Ratio IC50 [1]: 31
- Ratio IC50 [2]: > 1000
- remaining at 2 h, 1 µM [3]: 93%
- remaining at 2 h, 1 µM [4]: 88%
- remaining at 2 h, 1 µM [5]: 96%
- remaining at 2 h, 1 µM [6]: 98%
- remaining at 2 h, 1 µM [7]: 88%
- clearance [8]: 20.8 mL/min/kg
- Vd [9]: 2.1 L/kg
- half-life [10]: 1.2 h
- bioavailability [11]: 25%
- Activity [12]: Active
- Activity [13]: Non-Toxic
- Activity [14]: Non-Toxic
- IC50 [15]: 39 nM
